Reference: ChEMBL document CHEMBL4354806, “Discovery of an Orally Bioavailable Pan αv Integrin Inhibitor for Idiopathic Pulmonary Fibrosis” (J Med Chem, 2019)

Columns and labels:
[1] = Inhibition of recombinant human integrin alphaV (31 to 992 residues) beta5 (24 to 719 residues) expressed in CHO cells preincubated for 15 mins followed by Cy3B-RGD probe addition and measured after 2 hrs by fluorescence polarization assay
In short: (§1)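 Soluble purified human integrins from CHO cells, with 1 nM Cy3B-RGD probe, in 25 mM HEPES, 150 mM NaCl, 1 mM CHAPS, pH 7.4, at 20-22 °C. Final protein and cation: αvβ3 1 nM with 0.4 mM MgCl₂; αvβ5 4 nM with 0.1 mM MnCl₂; αvβ6 8 nM with MgCl₂; αvβ8 8 nM with MnCl₂. Read-out was polarization. pIC50 is mean ± SEM over test occasions.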

[2] = target: Integrin alpha-V/beta-3 (Homo sapiens, UniProt P05106+P06756); experiment: Inhibition of recombinant human integrin alphaV (31 to 992 residues) beta3 (27 to 718 residues) expressed in CHO cells preincubated for 15 mins followed by Cy3B-RGD probe addition and measured after 2 hrs by fluorescence polarization assay; in short: as §1
[3] = target: Integrin alpha-V/beta-6 (Homo sapiens, UniProt P06756+P18564); experiment: Inhibition of recombinant human integrin alphaV (31 to 992 residues) beta6 (22 to 707 residues) expressed in CHO cells preincubated for 15 mins followed by Cy3B-RGD probe addition and measured after 2 hrs by fluorescence polarization assay; in short: as §1
[4] = Inhibition of recombinant human integrin alphaV (31 to 992 residues) beta8 (43 to 684 residues) expressed in CHO cells preincubated for 15 mins followed by Cy3B-RGD probe addition and measured after 2 hrs by fluorescence polarization assay; in short: as §1
[5] = Clearance in CD rat at 1 mg/kg, iv and 1 mg/kg, po measured up to 24 hrs by LC-MS/MS analysis; format: ADME, organism-based; settings: in vivo
In short: (§2)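 Two male CD rats per arm. IV: 1 mg/kg bolus via femoral vein in DMSO:PEG200:water (5:45:50). PO: 1 mg/kg by gavage in 0.5% methyl cellulose/0.2% Tween 80. Blood was taken by tail-vein cannula to 7 h and by venipuncture to 24 h. Plasma was extracted with acetonitrile plus internal standard, and drug measured by LC-MS/MS.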

[6] = Permeability of the compound in pH 7.4 phosphate buffer measured after 3 hrs by artificial membrane permeability assay based LC-MS analysis; format: ADME; settings: PAMPA, read-out: permeability
In short: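 Bilayer of 1.8% egg phosphatidylcholine and 1% cholesterol in n-decane on filter inserts. Phosphate buffer was 50 mM Na₂HPO₄ with 0.5% hydroxypropyl-β-cyclodextrin, pH 7.4. Compound was added to the donor (bottom) well and incubated 3 h at room temperature. Donor and acceptor concentrations were measured by liquid chromatography.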

[7] = Volume of distribution at steady state in CD rat at 1 mg/kg, iv and 1 mg/kg, po measured up to 24 hrs by LC-MS/MS analysis; format: ADME, organism-based; settings: in vivo, read-out: Vdss; in short: as §2
[8] = Oral bioavailability in CD rat at 1 mg/kg administered via gavage up to 24 hrs by LC-MS/MS analysis; format: ADME, organism-based; settings: in vivo; in short: as §2
[9] = Half life in CD rat at 1 mg/kg, iv and 1 mg/kg, po measured up to 24 hrs by LC-MS/MS analysis; format: ADME, organism-based; settings: in vivo; in short: as §2

Row | Compound | pIC50 [1] | IC50 [2] [nM] | IC50 [3] [nM] | pIC50 [4] | clearance [5] [mL/min/kg] | Papp at 3 h [6] [×10⁻⁶ cm/s] | Vd [7] [L/kg] | bioavailability [8] [%] | half-life [9] [h]
1 | O=C(O)CC(Nc1ccc(OCCc2ccc3c(n2)NCCC3)nc1)c1cccc(Cl)c1 (racemic) | 7.8 | 12.6 | 398 | 6 |  |  |  |  | 
2 | O=C(O)CC(Nc1cnc(OCCc2ccc3c(n2)NCCC3)nc1)c1cccc(Cl)c1 (racemic) | 7.3 | 50.1 | 631 | 5.6 |  |  |  |  | 
3 | O=C(O)CC(Nc1ccc(OCCc2ccc3c(n2)NCCC3)cn1)c1ccc(CN2CCOCC2)cc1 (racemic) | 8.2 | 3.16 | 31.6 | 6.9 |  |  |  |  | 
4 | O=C(O)CC(Nc1ccc(OCCc2ccc3c(n2)NCCC3)cn1)c1ccc(Oc2ccccc2)cc1 (racemic) | 8.5 | 2 | 12.6 | 7.1 |  |  |  |  | 
5 | O=C(O)CC(Nc1ccc(OCCc2ccc3c(n2)NCCC3)cn1)c1cccc(CN2CCOCC2)c1 (racemic) | 8.5 | 3.98 | 63.1 | 7.2 |  |  |  |  | 
6 | O=C(O)CC(Nc1ccc(OCCc2ccc3c(n2)NCCC3)cn1)c1cc(C2CC2)cc(C2CC2)c1 (racemic) | 7 | 126 | 316 | 6.9 |  |  |  |  | 
7 | O=C(O)CC(Nc1ccc(OCCc2ccc3c(n2)NCCC3)cc1)c1cccc(F)c1 (racemic) | 8.8 | 2 | 100 | 6.4 |  |  |  |  | 
8 | O=C(O)CC(Nc1ccc(OCCc2ccc3c(n2)NCCC3)cn1)c1cccc(Br)c1 (racemic) | 8.4 | 5.01 | 31.6 | 7.2 |  |  |  |  | 
9 | O=C(O)CC(Nc1ccc(OCCc2ccc3c(n2)NCCC3)cn1)c1ccc(C(F)(F)F)cc1 (racemic) | 8.1 | 7.94 | 79.4 | 6.7 |  |  |  |  | 
10 | O=C(O)CC(Nc1ccc(OCCc2ccc3c(n2)NCCC3)cn1)c1cccc(Cl)c1 (racemic) | 8.2 | 6.31 | 50.1 | 7.1 |  |  |  |  | 
11 | O=C(O)CC(Nc1ncc(OCCc2ccc3c(n2)NCCC3)cn1)c1cccc(Cl)c1 (racemic) | 8.3 | 5.01 | 158 | 6.6 |  |  |  |  | 
12 | O=C(O)CC(Nc1ccc(OCCc2ccc3c(n2)NCCC3)cn1)c1cccc(F)c1 (racemic) | 8.4 | 2.51 | 79.4 | 6.8 |  |  |  |  | 
13 | O=C(O)CC(Nc1ccc(OCCc2ccc3c(n2)NCCC3)cn1)c1cccc(C2CC2)c1 (racemic) | 8.4 | 3.98 | 15.8 | 7.4 | 8 | 8 | 0.5 | 98 | 1.8
14 | O=C(O)CC(Cc1ccc(OCCc2ccc3c(n2)NCCC3)cc1)c1ccccc1 (racemic) | 8.7 | 2 | 1260 | 5.8 |  |  |  |  | 
15 | O=C(O)CC(Nc1cnc(OCCc2ccc3c(n2)NCCC3)cn1)c1cccc(Cl)c1 (racemic) | 5.3 | 5010 | 12600 | 4.9 |  |  |  |  | 

Next, values leading:

Row | pIC50 [1] | IC50 [2] [nM] | IC50 [3] [nM] | pIC50 [4] | clearance [5] [mL/min/kg] | Papp at 3 h [6] [×10⁻⁶ cm/s] | Vd [7] [L/kg] | bioavailability [8] [%] | half-life [9] [h] | Compound
16 | 7.9 | 158 | 794 | 5.7 |  |  |  |  |  | O=C(O)C[C@@H](Nc1ccc(OCCc2ccc3c(n2)NCCC3)nn1)c1cccc(Cl)c1
17 | 8.9 | 0.794 | 6.31 | 8.1 |  |  |  |  |  | O=C(O)C[C@H](Nc1ccc(OCCc2ccc3c(n2)NCCC3)nn1)c1cccc(Cl)c1
18 | 8.2 | 7.94 | 251 | 6.1 |  |  |  |  |  | O=C(O)CC(Nc1cnc(OCCc2ccc3c(n2)NCCC3)nc1)c1ccc(Cl)cc1 (racemic)
19 | 7.3 | 39.8 | 1000 | 5.6 |  |  |  |  |  | O=C(O)CC(Nc1ccc(OCCc2ccc3c(n2)NCCC3)nc1)c1ccc(Cl)cc1 (racemic)
20 | 8.5 | 3.16 | 20 | 7.6 |  |  |  |  |  | O=C(O)CC(Nc1ccc(OCCc2ccc3c(n2)NCCC3)nn1)c1cccc(Cl)c1 (racemic)
21 | 9 | 1.26 | 126 | 7.2 |  |  |  |  |  | O=C(O)CC(Nc1ncc(OCCc2ccc3c(n2)NCCC3)cn1)c1ccc(Cl)cc1 (racemic)
22 | 4.9 | 12600 | 19500 | 4.5 |  |  |  |  |  | O=C(O)CC(Nc1cnc(OCCc2ccc3c(n2)NCCC3)cn1)c1ccc(Cl)cc1 (racemic)
23 | 8.5 | 2 | 25.1 | 7.5 |  |  |  |  |  | O=C(O)CC(Nc1ccc(OCCc2ccc3c(n2)NCCC3)nn1)c1ccc(Cl)cc1 (racemic)
24 | 8.4 | 3.16 | 39.8 | 6.9 |  |  |  |  |  | O=C(O)CC(Nc1ccc(OCCc2ccc3c(n2)NCCC3)cn1)c1ccc(Cl)cc1 (racemic)
